Kir21 inh: inhibitors of mouse Kir2.1 inward-rectifier potassium channel; P35561; HEK293-Kir2.1, FluxOR thallium flux fluorescence; hits give low values; B-score at 10 µM; 0.85% of 310,000 active;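 active = fluorescence ratio B-score at or below minus 3 SD of library scores, with starting-brightness B-score within 2 SD, cut at about -4.2 in these data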;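 note: channel flux triggered by added potassium and thallium sulfate stimulus; B-score of peak minus minimum fluorescence over baseline after thallium stimulus; more negative B-score means stronger Kir2.1 block with less thallium influx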
KCNQ1 pot: potentiates or activates the human KCNQ1 potassium channel; P51787; CHO-K1 KCNQ1, thallium flux FluxOR fluorescence; hits give high values; B-score at 10 µM; 0.35% of 310,000 active; AID 2648;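 active = fluorescence ratio B-score, a plate-corrected score, at least three library SD, with initial intensity B-score within 5 SD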
Target sequence (P51787 whole entry, looked up): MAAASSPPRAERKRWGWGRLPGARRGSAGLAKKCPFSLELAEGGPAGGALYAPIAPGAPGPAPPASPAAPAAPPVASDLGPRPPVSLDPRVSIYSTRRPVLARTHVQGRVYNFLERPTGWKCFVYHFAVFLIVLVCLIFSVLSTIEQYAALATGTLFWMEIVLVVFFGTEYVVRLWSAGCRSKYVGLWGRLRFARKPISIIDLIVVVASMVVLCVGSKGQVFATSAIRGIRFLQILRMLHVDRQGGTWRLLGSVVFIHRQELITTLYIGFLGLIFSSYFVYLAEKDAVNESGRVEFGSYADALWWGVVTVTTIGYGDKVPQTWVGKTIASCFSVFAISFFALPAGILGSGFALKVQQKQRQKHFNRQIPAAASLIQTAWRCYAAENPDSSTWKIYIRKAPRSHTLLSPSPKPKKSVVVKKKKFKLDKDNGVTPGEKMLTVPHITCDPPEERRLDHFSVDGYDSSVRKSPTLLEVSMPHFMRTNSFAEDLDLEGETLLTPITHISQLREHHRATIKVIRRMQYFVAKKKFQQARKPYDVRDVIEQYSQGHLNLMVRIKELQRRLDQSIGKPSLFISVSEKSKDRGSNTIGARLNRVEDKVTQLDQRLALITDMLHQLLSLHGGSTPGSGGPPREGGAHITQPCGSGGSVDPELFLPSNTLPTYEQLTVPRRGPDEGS
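System: Stable KCNQ1 CHO-K1 line | Incubation: 90 min dye loading and 20 min compound exposure, both at room temperature | Measure: Ratio B score | Medium: Assay buffer for compound exposure, DMSO matched across wells | Compound dosing: Single-concentration screen | Probe or stimulus: K+/Tl+ depolarizing stimulus | Measured by: Kinetic FluxOR fluorescence, 10 s baseline plus 110 s post-stimulus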
KCNK3 block: human KCNK3 channel inhibition, primary screen. 0.84% of 340,000 active. CHO-KCNK3 thallium flux, FluxOR fluorescence; hits give low values. B-score at 10 µM. AID 602410. O14649;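 active = B-score under library mean minus 4 SD, starting fluorescence ratio at most library mean plus 5 SD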;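 note: more negative B-score means stronger inhibition of thallium flux through KCNK3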
hERG rescue: hERG (human) protection from proarrhythmic block. activation (rescue from dofetilide block), less the hit threshold, % at 10 µM. CHO-hERG, FluxOR thallium flux, dofetilide IC70 present. AID 1511. Q12809. 0.51% of 310,000 active;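 active = activation above the mean of controls blocked by dofetilide plus 5 SD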;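 note: thallium influx through hERG after potassium depolarization seen as dye fluorescence rise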
KCNQ1 block: human KCNQ1 channel inhibition; 1.3% of 310,000 active; CHO-K1 KCNQ1, FluxOR thallium flux fluorescence; hits give high values; B-score at 10 µM; AID 2642;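 active = compounds whose thallium flux B-score, printed positive for inhibition, exceeds three library SD while starting fluorescence stays within three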;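 note: channel opened by potassium depolarization with thallium stimulus after 20 min compound exposure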
KCNK9 inh: inhibitors of human KCNK9 two-pore domain potassium channel; HEK293 KCNK9, FluxOR thallium flux fluorescence; hits give low values; Q9NPC2; 1.2% of 310,000 active; B-score at 10 µM;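 active = ratio B-score over 3 SD below the library mean, with starting fluorescence within 5 SD of its mean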;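 note: negative B-score means less thallium flux so channel inhibition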
The depositor's hits bear a star; i = inactive; / = no result given. The list is not random: actives were taken first. Their share in the collection is about 3.7%.

SMILES | Kir21 inh | KCNQ1 pot | KCNK3 block | hERG rescue | KCNQ1 block | KCNK9 inh
CCC(C)NC(=O)c1cccc(OCc2c(C)noc2C)c1 (stereo not drawn) | -0.91 | i | i | -10 | i | i
COC(=O)CNC(c1ccccc1)c1cc(Br)ccc1NS(=O)(=O)c1ccc(C)cc1 (stereo not drawn) | 1.3 | i | i | -13 | i | -7.4*
CN(Cc1ccccc1F)c1nc(-c2cccs2)nc2ccccc12 | -0.07 | i | i | -18 | 6* | -8*
Fc1ccccc1CNc1nc(-c2cccnc2)nc2ccccc12 | 0.47 | i | i | -19 | i | i
Fc1cccc(/C=N/Nc2cc(N3CCOCC3)ncn2)c1 | -0.8 | i | i | 1 | i | i
O=C(CCN1CCOCC1)Nc1ccccc1 | -0.7 | i | i | 5.1* | i | i
CCNc1ccc(Br)cc(C(=O)/C=C/c2c(Cl)cccc2Cl)c1=O | -2.5 | i | -9* | -23 | 6* | i
CC1CCN(C(=O)CN(c2ccc(Cl)c(C(F)(F)F)c2)S(C)(=O)=O)CC1 | -1.2 | i | i | -7 | i | i
CCN(C1CCCCC1)S(=O)(=O)c1ccc(OC)c(C)c1 | -5.4* | i | i | -7 | i | i
COCCn1c(SC(C)C(=O)NCC2CCCO2)nc2sc3c(c2c1=O)CCC3 (stereo not drawn) | -0.37 | i | i | -19 | i | i
CCCCN=C(NNc1ccc(Br)cc1)C(=O)OCC | -0.93 | i | i | -6 | i | -7.6*
CCN(Cc1ccccc1)C(=O)COc1ccccc1 | 0.55 | i | i | -11 | i | i
CCc1cc(C(=O)Nc2nc(-c3ccccn3)cs2)sc1C | / | / | -9.2* | / | / | /
OC(COc1ccc(Cl)cc1Cl)CN1CCc2ccccc2C1 (stereo not drawn) | -15* | i | i | -10 | i | i
O=C(NCc1ccccn1)c1ccc(NS(=O)(=O)c2cccc(Cl)c2)cc1 | 0.52 | i | i | 0 | i | i
Cn1c(C(=O)Nc2ccc3c(c2)OCCO3)cc2sccc21 | -2.3 | i | i | -10 | i | i
CCc1ccc2oc(=O)cc(CN(C)Cc3ccccc3)c2c1 | -0.98 | i | i | -9 | i | i
O=[N+]([O-])c1ccc(CNc2cccc(Cl)c2)s1 | -0.32 | i | i | -7 | 6* | i
O=C(OC(C(=O)NCc1ccc(F)cc1)c1ccccc1)c1ccco1 (stereo not drawn) | 0.09 | i | i | -2 | i | i
CSCCC(NC(=O)c1ccccc1Cl)C(=O)N1CCN(C(c2ccccc2)c2ccccc2)CC1 (stereo not drawn) | -4.7* | i | i | -6 | i | i
O=S(=O)(c1ccc(Cl)nc1)N1CCCCC1 | -1.4 | i | i | -5 | i | i
CN(/C=C1/C(=O)CNC1=O)CCO | -2.4 | i | i | -11 | i | i
O=C(COC(=O)c1ccncc1)Nc1cccc2ccccc12 | / | / | -8.8* | / | / | /
COc1cccc(OCc2cc(C(=O)NC(C)c3cnn(C)c3C)no2)c1 (stereo not drawn) | 1.2 | i | i | -9 | i | i
C/C(=N\NC(=O)c1ccccc1OCCOc1ccccc1)c1ccccc1F | / | / | -10* | / | / | /
SMILES | Kir21 inh | KCNQ1 pot | KCNK3 block | hERG rescue | KCNQ1 block | KCNK9 inh
CC(=O)Nc1ccc(C23CC4CC(CC(C4)C2)C3)cc1 | -0.1 | i | i | -13 | i | i
Cc1ccc(S(=O)(=O)n2nc(-n3c(C)ccc3C)c3c(F)cccc32)c2ccccc12 | 0.88 | i | i | -1 | i | i
CCN(CC(=O)Nc1ccccc1C(F)(F)F)C(=O)c1cccc(N2C(=O)CCC2=O)c1 | 4 | i | i | -13 | i | i
CCCCCCCN1C(Nc2ccccc2)=NC[C@@H]1CC(C)C | -4.9* | i | i | -14 | 7* | i
O=C(c1cc(COc2cccc(C(F)(F)F)c2)on1)N1CCC(c2ccccc2)CC1 | 1.2 | i | i | -5 | i | i
O=C(Nc1cccc(-c2nc3cccnc3s2)c1)c1ccco1 | -0.67 | i | i | -14 | i | i
O=C(Nc1ccccc1Cl)c1cccc(NC(=O)C2CCCC2)c1 | -0.08 | i | i | -12 | i | -6.9*
CC(=O)Nc1cccc(C(=O)NNC(=O)c2n[nH]c(=O)c3ccccc23)c1 | / | / | i | / | / | /
O=C(OCC(=O)N1CCN(c2ccccc2)CC1)c1cc(Cl)ccc1[N+](=O)[O-] | -0.03 | i | i | -9 | i | i
Cc1cc(NC(=O)C23CC4CC(C2)CC(n2cnc([N+](=O)[O-])n2)(C4)C3)no1 | -0.13 | i | i | -8 | i | i
Cc1nc(SCC(=O)NCC2CCCO2)c2c3c(sc2n1)CCCC3 (stereo not drawn) | -0.39 | 13* | i | 15* | i | i
CCN(CC)C(=O)CSc1nc2ccccc2c(=O)n1CC | 0.52 | i | i | -10 | i | i
N#C/C(=C/c1ccc(Sc2nc3ccccc3[nH]2)o1)c1ccccc1F | -2.1 | i | i | -18 | 17* | i
Cc1csc(NC(=O)C2C3C=CC(C3)C2C(=O)O)n1 (stereo not drawn) | -2.8 | i | i | 5.4* | i | i
O=C(NCCN1CCN(c2ccccc2)CC1)C1CCN(S(=O)(=O)c2cccc3nsnc23)CC1 | 0.09 | i | i | -7 | i | i
COCCn1c(=S)[nH]c2sc3c(c2c1=O)CCCC3 | 2.1 | 30* | i | 17* | i | i
O=C(Nc1ccc(Cl)cc1Cl)c1ccc(-c2ccccc2)cc1 | 0 | i | i | -4 | i | i
Cc1ccc(N2C(=O)c3cccc4c(N5CCN(C)CC5)ccc(c34)C2=O)c2cccnc12 | -1.2 | i | / | -21 | 9* | i
O=C(CSc1nc2ccccc2c(=O)n1CCCO)Nc1ccc2c(c1)OCCO2 | / | / | i | / | / | /
Cc1ccc(C)c(CSCc2nc3ccccc3[nH]2)c1 | -8.4* | i | i | -8 | i | i
CCOC(=O)c1sc(NN=C(C(=O)OC)C(=O)OC)c(C(=O)OCC)c1C | 0.03 | 8* | i | 9.0* | i | i
CN(C)CCCN(C(=O)c1ccc(S(=O)(=O)N2CCCCCC2)cc1)c1nc2ccc(F)cc2s1 | -5* | i | i | -20 | i | i
Nc1cc(=O)[nH]c(SCC(=O)Nc2ccc(N3CCOCC3)cc2)n1 | / | / | i | / | / | /
CCCN(CCC)c1nc2ccccc2nc1C(C#N)C(=O)OC(C)COC (stereo not drawn) | -1.6 | i | / | -9 | 8* | i
